Experimental data collected from several papers.
Each line is one published result; the experiments were not run side by side. pEC50: −log10 of the molar value.

| SMILES | target or system | test | system | setting | measurement | value |
| --- | --- | --- | --- | --- | --- | --- |
| CC(=O)OCCCOc1ccc(C(=O)C(Cl)Cl)cc1[N+](=O)[O-] | NCI-H1975 | cell growth or viability, MTT | – | 2.5 µM | inhibition | 78.2% |
| COc1cccc(-c2nc(N)nc(N)c2OCCCOc2ccccc2CCC(=O)O)c1 | Mycobacterium avium | microbial growth, resazurin | – | – | MIC | 5.6 µg/mL |
| CC(C)/N=c1\cc2n(-c3ccc(Cl)cc3)c3ccccc3nc-2cc1Nc1ccc(Cl)cc1 | Mycobacterium avium | microbial growth | ATCC700898 | – | MIC | 0.06 µM |
| NCC[C@H](O)C(=O)N[C@@H]1C[C@H](N)[C@@H](O[C@H]2O[C@H](CN)[C@@H](O)[C@H](O)[C@H]2O)[C@H](O)[C@H]1O[C@H]1O[C@H](CO)[C@@H](O)[C@H](N)[C@H]1O | Mycobacterium avium | microbial growth, resazurin | – | – | MIC | 1.7 µg/mL |
| CN(Cc1ccc(C(C)(C)C)cc1)Cc1cccc2ccccc12 | Trichophyton rubrum | microbial growth, disc diffusion | ATCC28188 | 0.512 µg/mL, 6 days | inhibition zone | ≥ 55 mm |
| O=C(CO/N=c1\cc2n(-c3ccc(Cl)cc3)c3ccccc3nc-2cc1Nc1ccc(Cl)cc1)NCc1ccc2c(c1)CCO2 | Mycobacterium avium | microbial growth | ATCC700898 | – | MIC | 1.88 µM |
| CN(Cc1ccc(C2(C(F)(F)F)CC2)cc1)Cc1cccc2ccccc12 | Trichophyton rubrum | microbial growth, disc diffusion | ATCC28188 | 0.064 µg/mL, 6 days | inhibition zone | ≥ 55 mm |
| CCOC(=O)CNC(=O)CO/N=c1\cc2n(-c3ccc(Cl)cc3)c3ccccc3nc-2cc1Nc1ccc(Cl)cc1 | Mycobacterium avium | microbial growth | – | clinical isolate | MIC | > 30 µM |
| C=CC(=O)NC1CCN(c2ncc3ncnc(Nc4ccc(Oc5ccc6c(c5)ncn6C)c(C)c4)c3n2)CC1 | NCI-H520 | cell growth or viability | – | – | pEC50 | 6.15 |
| O=C(c1ccc(Oc2ccc3cc(Br)ccc3c2Cl)c([N+](=O)[O-])c1)C(Cl)Cl | NCI-H1975 | cell growth or viability, MTT | – | 2.5 µM | inhibition | 85.4% |
| CO/N=c1\cc2n(-c3ccc(Cl)cc3)c3ccccc3nc-2cc1Nc1ccc(Cl)cc1 | Mycobacterium avium | microbial growth | – | clinical isolate | MIC | > 30 µM |
| COc1cccc2c1C(=O)c1c(O)c3c(c(O)c1C2=O)C[C@@](O)(C(=O)CO)C[C@@H]3O[C@H]1C[C@H](N)[C@H](O)[C@H](C)O1 | NCI-H1975 | cell growth or viability, MTT | – | 2.5 µM | inhibition | 97.7% |
| Nc1nc(N)c(OCCCOc2ccccc2CCC(=O)O)c(C2CCNCC2)n1 | Mycobacterium avium | microbial growth, resazurin | – | – | MIC | 6.2 µg/mL |
| N#Cc1ccc(Oc2ccc(C(=O)C(Cl)Cl)cc2[N+](=O)[O-])cc1 | NCI-H1975 | cell growth or viability, MTT | – | 2.5 µM | inhibition | 96.8% |
| O/N=c1\cc2n(-c3ccc(Cl)cc3)c3ccccc3nc-2cc1Nc1ccc(Cl)cc1 | Mycobacterium avium | microbial growth | ATCC700898 | – | MIC | 1.88 µM |
| O=C(c1ccc(Oc2ccc(Br)cc2)c([N+](=O)[O-])c1)C(Cl)Cl | NCI-H1975 | cell growth or viability, MTT | – | 2.5 µM | inhibition | 60.3% |
| Nc1nc(N)c(OCCCOc2ccccc2CCC(=O)O)c(-c2ccncc2)n1 | Mycobacterium avium | microbial growth, resazurin | – | – | MIC | 0.6 µg/mL |
| O=C(c1ccc(Oc2cccc(-c3ccccc3)c2)c([N+](=O)[O-])c1)C(Cl)Cl | NCI-H1975 | cell growth or viability, MTT | – | 2.5 µM | inhibition | 98.1% |
| O=C(CO/N=c1\cc2n(-c3ccc(Cl)cc3)c3ccccc3nc-2cc1Nc1ccc(Cl)cc1)NCc1ccc(C(F)(F)F)cc1 | Mycobacterium avium | microbial growth | – | clinical isolate | MIC | > 30 µM |
